Laboratory results reported in ChEMBL document CHEMBL5380839, “Design and Pharmacological Characterization of α4β1 Integrin Cyclopeptide Agonists: Computational Investigation of Ligand Determinants for Agonism versus Antagonism” (J Med Chem, 2023).
Starred links: 1 amine or outer side, 2 acyl side, 3 side chain; linkers in the order of their positions; H or OH if unused. Positions of bridges follow the written chain, without caps; N, C: chain ends. Non-standard residues stand in square brackets, D forms with d. Residues, ends and D or L forms follow the SMILES beside them. Groups on a side chain read outwards from the residue. *: point of attachment. dPhe(4-NH2) = Nc1ccc(C[C@@H](N)C(=O)O)cc1; Phe(4-NH2) = Nc1ccc(C[C@H](N)C(=O)O)cc1; X1 = O=C(Cc1ccc(N[*:1])cc1)[*:2]; NH(2-Me-phenyl) = Cc1ccccc1N*; Phg = N[C@H](C(=O)O)c1ccccc1; d(β3hA) = C[C@@H](N)CC(=O)O; CO = O=C([*:1])[*:2]; NHPr = CCCN*

Key:
[1] = biological target: T1, Integrin alpha4/beta7 complex (Homo sapiens, UniProt P26010+P48169); assay: Agonist activity at alpha4beta7 integrin receptor in human RPMI-8866 cells assessed as inhibition of mucosal vascular add-ressin cell adhesion molecule 1-induced cell adhesion pre-incubated for 30 mins followed by 30 mins incubation in mucosal vascular add-ressin cell adhesion molecule 1 coated wells by fluorescence plate reader assay; type: cell-based
T1 sequence (P48169 whole entry): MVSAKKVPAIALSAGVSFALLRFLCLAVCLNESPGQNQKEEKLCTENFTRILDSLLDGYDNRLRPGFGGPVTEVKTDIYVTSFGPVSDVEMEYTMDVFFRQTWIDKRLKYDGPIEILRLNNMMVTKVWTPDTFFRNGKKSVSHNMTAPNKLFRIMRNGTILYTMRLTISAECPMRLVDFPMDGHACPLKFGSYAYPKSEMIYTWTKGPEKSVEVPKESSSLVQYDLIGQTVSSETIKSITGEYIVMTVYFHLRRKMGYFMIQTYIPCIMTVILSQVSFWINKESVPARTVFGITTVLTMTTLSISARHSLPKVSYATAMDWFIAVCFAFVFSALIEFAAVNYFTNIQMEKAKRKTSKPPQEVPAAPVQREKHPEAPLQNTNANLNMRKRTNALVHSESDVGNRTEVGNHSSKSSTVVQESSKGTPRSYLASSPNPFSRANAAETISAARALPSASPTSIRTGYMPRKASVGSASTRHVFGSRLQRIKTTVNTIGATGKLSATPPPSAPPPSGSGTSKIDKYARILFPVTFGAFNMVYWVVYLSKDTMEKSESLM
T1 sequence (P26010 whole entry): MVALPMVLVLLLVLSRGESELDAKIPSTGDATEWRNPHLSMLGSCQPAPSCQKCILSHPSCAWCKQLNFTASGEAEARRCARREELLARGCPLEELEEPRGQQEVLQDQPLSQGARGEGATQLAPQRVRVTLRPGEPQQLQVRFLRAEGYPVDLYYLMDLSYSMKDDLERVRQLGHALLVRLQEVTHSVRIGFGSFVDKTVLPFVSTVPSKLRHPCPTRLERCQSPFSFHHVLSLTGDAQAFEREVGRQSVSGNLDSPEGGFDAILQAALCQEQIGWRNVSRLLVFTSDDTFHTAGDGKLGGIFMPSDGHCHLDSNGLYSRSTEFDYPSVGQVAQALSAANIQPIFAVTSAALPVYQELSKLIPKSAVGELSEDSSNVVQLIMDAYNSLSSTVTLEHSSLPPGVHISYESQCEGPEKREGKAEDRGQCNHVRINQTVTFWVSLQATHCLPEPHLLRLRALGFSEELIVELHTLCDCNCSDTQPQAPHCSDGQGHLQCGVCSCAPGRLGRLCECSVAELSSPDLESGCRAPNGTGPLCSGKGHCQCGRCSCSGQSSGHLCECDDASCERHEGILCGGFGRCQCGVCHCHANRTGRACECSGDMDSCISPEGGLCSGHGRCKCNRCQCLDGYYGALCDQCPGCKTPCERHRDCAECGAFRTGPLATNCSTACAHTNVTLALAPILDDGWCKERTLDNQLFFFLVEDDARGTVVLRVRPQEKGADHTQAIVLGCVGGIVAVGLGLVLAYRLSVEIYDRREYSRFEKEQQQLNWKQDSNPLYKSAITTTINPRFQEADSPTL

Integrin alpha-M/beta-2 [2] = biological target: T2, Integrin alpha-M/beta-2 (Homo sapiens, UniProt P05107+P11215); assay: Agonist activity at alphaMbeta2 integrin receptor in human HL-60 cells assessed as inhibition of fibrinogen-induced cell adhesion pre-incubated for 30 mins followed by 30 mins incubation in fibrinogen coated wells by fluorescence plate reader assay; type: cell-based
T2 sequence (P05107 23-769 limits assumed, other chains not shown): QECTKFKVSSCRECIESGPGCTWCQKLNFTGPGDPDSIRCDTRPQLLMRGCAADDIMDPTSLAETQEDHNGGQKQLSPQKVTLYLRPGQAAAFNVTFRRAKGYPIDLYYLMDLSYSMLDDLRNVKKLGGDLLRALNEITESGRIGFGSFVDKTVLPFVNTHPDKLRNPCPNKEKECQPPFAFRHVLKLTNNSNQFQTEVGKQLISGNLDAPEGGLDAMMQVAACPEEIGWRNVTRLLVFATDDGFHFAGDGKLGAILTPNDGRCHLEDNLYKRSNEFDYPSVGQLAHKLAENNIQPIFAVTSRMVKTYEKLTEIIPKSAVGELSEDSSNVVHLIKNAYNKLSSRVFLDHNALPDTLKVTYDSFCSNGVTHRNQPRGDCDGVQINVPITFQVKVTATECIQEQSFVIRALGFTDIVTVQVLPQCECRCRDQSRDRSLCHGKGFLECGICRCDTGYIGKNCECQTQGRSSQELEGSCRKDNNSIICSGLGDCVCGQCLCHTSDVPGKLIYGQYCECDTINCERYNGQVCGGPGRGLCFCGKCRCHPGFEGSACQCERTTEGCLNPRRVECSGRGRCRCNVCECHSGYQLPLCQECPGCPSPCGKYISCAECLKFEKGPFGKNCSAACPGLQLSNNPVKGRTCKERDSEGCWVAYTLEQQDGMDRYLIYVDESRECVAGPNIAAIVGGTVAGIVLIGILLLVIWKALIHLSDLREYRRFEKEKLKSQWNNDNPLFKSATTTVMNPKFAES

[3] = biological target: T1, Integrin alpha4/beta7 complex; assay: Binding affinity to alpha4beta7 integrin receptor (unknown origin) preincubated for 30 mins followed by 30 mins incubation in mucosal vascular add-ressin cell adhesion molecule 1 coated wells by fluorescence based assay; type: protein-complex assay
Integrin alpha-M/beta-2 [4] = biological target: T2, Integrin alpha-M/beta-2; assay: Binding affinity to alphaMbeta2 integrin receptor (unknown origin) preincubated for 30 mins followed by 30 mins incubation in fibrinogen coated wells by fluorescence based assay; type: protein-complex assay
[5] = Stability in mouse serum assessed as parent compound remaining incubated upto 3 hrs by RP HPLC analysis; type: ADME, cell-free; settings: read-out: Stability
Procedure, shortened: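 Peptide stock (10 mM in Tris buffer pH 7.4) diluted 1:20 into mouse serum and held at 37 °C. […] Remaining peptide in the supernatant measured by RP HPLC. Triplicate, repeated three times.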

Integrin alpha-4/beta-1 [6] = biological target: T3, Integrin alpha-4/beta-1 (Homo sapiens, UniProt P05556+P13612); assay: Agonist activity at alpha4beta1 integrin receptor in human Jurkat E6.1 cells assessed as inhibition of fibronectin-induced cell adhesion pre-incubated for 30 mins followed by 30 mins incubation in fibronectin coated wells by fluorescence plate reader assay; type: cell-based
T3 sequence (P05556 whole entry): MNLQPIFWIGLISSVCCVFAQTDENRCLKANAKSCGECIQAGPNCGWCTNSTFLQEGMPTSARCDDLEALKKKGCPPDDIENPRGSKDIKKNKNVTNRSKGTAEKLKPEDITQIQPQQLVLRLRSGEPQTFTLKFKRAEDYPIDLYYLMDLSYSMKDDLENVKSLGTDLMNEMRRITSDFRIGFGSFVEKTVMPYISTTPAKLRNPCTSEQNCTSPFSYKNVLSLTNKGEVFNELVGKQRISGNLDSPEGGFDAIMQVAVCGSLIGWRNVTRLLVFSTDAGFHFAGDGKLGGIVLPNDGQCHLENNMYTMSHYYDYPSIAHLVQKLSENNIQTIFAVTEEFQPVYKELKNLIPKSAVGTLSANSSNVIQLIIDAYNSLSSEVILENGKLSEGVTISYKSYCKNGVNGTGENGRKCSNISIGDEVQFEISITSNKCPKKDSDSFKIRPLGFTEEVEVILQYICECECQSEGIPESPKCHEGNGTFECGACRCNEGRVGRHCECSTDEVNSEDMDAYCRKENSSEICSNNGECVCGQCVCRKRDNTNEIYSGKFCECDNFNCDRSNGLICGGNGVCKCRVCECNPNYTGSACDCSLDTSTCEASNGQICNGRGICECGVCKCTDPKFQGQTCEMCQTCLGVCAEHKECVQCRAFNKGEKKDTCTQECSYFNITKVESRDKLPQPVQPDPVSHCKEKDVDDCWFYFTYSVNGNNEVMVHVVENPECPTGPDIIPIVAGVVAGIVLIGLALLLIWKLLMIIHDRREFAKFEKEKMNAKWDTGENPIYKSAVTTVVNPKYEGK
T3 sequence (P13612 whole entry): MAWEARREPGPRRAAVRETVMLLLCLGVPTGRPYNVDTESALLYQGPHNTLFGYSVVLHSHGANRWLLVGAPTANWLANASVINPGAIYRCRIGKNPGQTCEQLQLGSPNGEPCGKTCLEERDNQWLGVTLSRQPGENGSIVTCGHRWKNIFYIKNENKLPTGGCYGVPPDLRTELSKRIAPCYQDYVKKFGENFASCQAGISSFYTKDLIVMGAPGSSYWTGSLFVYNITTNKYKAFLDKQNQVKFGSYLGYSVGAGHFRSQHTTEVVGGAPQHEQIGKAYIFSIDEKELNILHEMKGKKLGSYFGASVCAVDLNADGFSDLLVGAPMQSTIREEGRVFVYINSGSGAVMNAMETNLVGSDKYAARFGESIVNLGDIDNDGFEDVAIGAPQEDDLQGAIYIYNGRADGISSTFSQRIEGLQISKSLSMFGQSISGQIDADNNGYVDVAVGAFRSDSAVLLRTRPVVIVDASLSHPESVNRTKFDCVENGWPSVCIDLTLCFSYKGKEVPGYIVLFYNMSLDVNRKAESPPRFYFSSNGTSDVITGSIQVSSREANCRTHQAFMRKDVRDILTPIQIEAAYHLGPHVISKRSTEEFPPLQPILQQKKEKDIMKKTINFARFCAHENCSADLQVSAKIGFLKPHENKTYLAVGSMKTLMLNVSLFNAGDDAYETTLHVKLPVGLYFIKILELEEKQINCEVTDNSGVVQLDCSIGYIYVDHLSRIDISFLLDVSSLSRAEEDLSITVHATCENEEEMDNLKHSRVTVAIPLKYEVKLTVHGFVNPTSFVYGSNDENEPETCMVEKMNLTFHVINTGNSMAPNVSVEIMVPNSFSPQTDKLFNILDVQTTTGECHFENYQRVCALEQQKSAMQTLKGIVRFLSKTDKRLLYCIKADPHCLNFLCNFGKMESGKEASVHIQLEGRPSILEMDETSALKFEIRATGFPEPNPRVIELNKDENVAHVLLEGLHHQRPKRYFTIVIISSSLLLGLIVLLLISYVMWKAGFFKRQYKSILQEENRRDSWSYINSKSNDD

Integrin alpha-4/beta-1 [7] = biological target: T3, Integrin alpha-4/beta-1; assay: Binding affinity to alpha4beta1 integrin receptor (unknown origin) preincubated for 30 mins followed by 30 mins incubation in vascular cell adhesion molecule 1-induced cell adhesion coated wells by fluorescence based assay; type: protein-complex assay
Integrin alpha-5/beta-1 = Integrin alpha-5/beta-1 (Homo sapiens, UniProt P05556+P08648); assay: Binding affinity to alpha5beta1 integrin receptor (unknown origin) preincubated for 30 mins followed by 30 mins incubation in fibronectin coated wells by fluorescence based assay; type: protein-complex assay
Integrin alpha-4/beta-1 [8] = biological target: T3, Integrin alpha-4/beta-1; assay: Binding affinity to alpha4beta1 integrin receptor (unknown origin) preincubated for 30 mins followed by 30 mins incubation in fibronectin coated wells by fluorescence based assay; type: protein-complex assay

Cc1ccccc1NC(=O)N1C(=O)CC1CC(=O)NCC(=O)O (centres undefined)
EC50 [1]: > 5 µM | EC50 (Integrin alpha-M/beta-2 [2]): > 5 µM

Cc1ccccc1NC(=O)Nc1ccc(CC(=O)N[C@@H](CC(C)C)C(=O)N[C@@H](CC(=O)O)C(=O)N[C@H](C(=O)N2CCC[C@H]2C(=O)O)C(C)C)cc1 ({NH(2-Me-phenyl)-CO}-[X1]LDVP-OH)
IC50 [3]: > 1 µM | IC50 (Integrin alpha-M/beta-2 [4]): > 1 µM

Cc1ccccc1NC(=O)Nc1ccc(C[C@H]2NC(=O)C[C@@H](C(=O)O)NC(=O)[C@H](C(C)C)NC(=O)[C@H](CC(=O)O)NC(=O)[C@H](CC(C)C)NC2=O)cc1 ([dPhe(4-NH2)]([CO-NH(2-Me-phenyl)])LDVD-OH; lactam N-5)
remaining at 3 h [5]: > 85%

Cc1ccccc1NC(=O)Nc1ccc(C[C@@H]2NC(=O)C[C@@H](C(=O)O)NC(=O)[C@H](C(C)C)NC(=O)[C@H](CC(=O)O)NC(=O)[C@H](Cc3ccccc3)NC2=O)cc1 ([Phe(4-NH2)]([CO-NH(2-Me-phenyl)])FDVD-OH; lactam N-5)
EC50 (Integrin alpha-4/beta-1 [6]): > 5 µM

Cc1ccccc1NC(=O)Nc1ccc(C[C@@H]2NC(=O)C[C@@H](C(=O)O)NC(=O)[C@H](C(C)C)NC(=O)[C@H](CC(=O)O)NC(=O)[C@H](CC(C)C)NC2=O)cc1 ([Phe(4-NH2)]([CO-NH(2-Me-phenyl)])LDVD-OH; lactam N-5)
remaining at 3 h [5]: > 85%

Cc1ccccc1NC(=O)Nc1ccc(C[C@@H]2NC(=O)C[C@@H](C)NC(=O)[C@H](C(C)C)NC(=O)[C@H](CC(=O)O)NC(=O)[C@H](CC(C)C)NC2=O)cc1 (cyclo([Phe(4-NH2)]([CO-NH(2-Me-phenyl)])LDV[d(β3hA)]))
EC50 (Integrin alpha-4/beta-1 [6]): > 5 µM

Cc1ccccc1NC(=O)Nc1ccc(C[C@H]2NC(=O)C[C@@H](C)NC(=O)[C@H](C(C)C)NC(=O)[C@H](CC(=O)O)NC(=O)[C@H](CC(C)C)NC2=O)cc1 (cyclo(DV[d(β3hA)][dPhe(4-NH2)]([CO-NH(2-Me-phenyl)])L))
EC50 (Integrin alpha-4/beta-1 [6]): > 5 µM

CCCNC(=O)[C@@H]1CC(=O)N[C@@H](Cc2ccc(NC(=O)Nc3ccccc3C)cc2)C(=O)N[C@@H](CC(C)C)C(=O)N[C@@H](CC(=O)O)C(=O)N[C@@H](C(C)C)C(=O)N1 ([Phe(4-NH2)]([CO-NH(2-Me-phenyl)])LDVD-NHPr; lactam N-5)
EC50 (Integrin alpha-4/beta-1 [6]): > 5 µM

Cc1ccccc1NC(=O)Nc1ccc(C[C@H]2NC(=O)C[C@@H](C(=O)O)NC(=O)[C@H](c3ccccc3)NC(=O)[C@H](CC(=O)O)NC(=O)[C@H](CC(C)C)NC2=O)cc1 ([dPhe(4-NH2)]([CO-NH(2-Me-phenyl)])LD[Phg]D-OH; lactam N-5)
EC50 (Integrin alpha-4/beta-1 [6]): > 5 µM

Cc1ccccc1NC(=O)N1C(=O)CC1CC(=O)O (centres undefined)
EC50 [1]: > 5 µM | EC50 (Integrin alpha-M/beta-2 [2]): > 5 µM

Cc1ccccc1NC(=O)Nc1ccc(C[C@@H]2NC(=O)C[C@@H](C(=O)O)NC(=O)[C@H](C(C)C)NC(=O)[C@H](C)NC(=O)[C@H](Cc3ccccc3)NC2=O)cc1 ([Phe(4-NH2)]([CO-NH(2-Me-phenyl)])FAVD-OH; lactam N-5)
EC50 (Integrin alpha-4/beta-1 [6]): 1.06 µM | IC50 (Integrin alpha-4/beta-1 [7]): 0.899 µM | IC50 (Integrin alpha-5/beta-1): > 5 µM | IC50 [3]: > 5 µM | IC50 (Integrin alpha-M/beta-2 [4]): > 5 µM | IC50 (Integrin alpha-4/beta-1 [8]): 0.976 µM
